{"source": "ChEMBL document CHEMBL1127799", "about": "“Derivatives of a novel cyclopeptolide. 1. Synthesis, antifungal activity, and structure-activity relationships” (1994)", "assay_type_in_all_cases": "functional", "key": {"[1]": {"test_system": "Meyerozyma guilliermondii", "test": "Tested for minimum inhibitory concentration against Candida guilliermondii 80 (C.g) at pH 4.5.", "how_it_was_run": "(§1)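 Broth microdilution in malt extract broth, initial pH 4.5 or 6.5, with 1×10^3 CFU per 0.2 mL well of thawed stored cultures. Compound stocks were made in 5% DMSO/0.2% Tween 80 and diluted to final 0.05–100 μg/mL. Plates were incubated 48 h at 30 °C and read macroscopically. MIC was the lowest concentration with no detectable growth. Vehicle-only wells served as controls.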"}, "Pichia kudriavzevii": {"test_system": "Pichia kudriavzevii", "test": "Tested for minimum inhibitory concentration against Candida krusei 132 (C.k) at pH of 4.5.", "how_it_was_run": "as §1"}, "Mus musculus": {"species_on_record": "Mus musculus", "test": "Tested for efficacy of compound in experimental vaginal candidosis (mouse) after oral treatment at dosage of 4 x300 mg kg e-1", "how_it_was_run": "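Female NMRI mice (18–20 g; 10 per group) were hormonally conditioned and infected intravaginally with 3.5×10^4 CFU C. albicans no. 124 in 50 μL Sabouraud's glucose broth. Four doses were given by gavage or ip, at 2 h before and 2, 18 and 24 h after infection. One day after the last dose, vaginal swabs were plated on Sabouraud agar with streptomycin (0.1 mg/mL) for 48 h at 37 °C. Failed reisolation counted as cure.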"}}, "data": [{"smiles": "CC[C@@H](C)[C@H]1C(=O)NCC(=O)N(C)[C@@H](C(C)C)C(=O)N[C@@H](Cc2ccc(OC)cc2)C(=O)O[C@H](C)C(=O)N2CCCC[C@H]2C(=O)N(C)[C@@H](C(C)C)C(=O)N[C@@H](C(C)C)C(=O)N(C)[C@@H](CC(=O)O)C(=O)N(C)[C@@H]([C@@H](C)CC)C(=O)N1C", "values": [{"measurement": "MIC", "setting": "[1]", "result": 6.25, "unit": "µg/mL"}, {"measurement": "MIC", "setting": "Pichia kudriavzevii", "result": "> 100", "unit": "µg/mL"}, {"measurement": "Efficacy", "setting": "Mus musculus", "result": 64, "unit": "%"}]}]}
